Screening results (PubChem BioAssay)
T cruzi repl = inhibitors of intracellular T. cruzi growth, primary screen, luminescence, NIH3T3 host cells | T. cruzi beta-gal in NIH3T3, 90 h | inhibition, % (no concentration beside the values) | actives 1.4% (n = 300,000);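 active = mean inhibition across valid replicates above about 55%, limit read from the data; inconclusive = mean below that limit but half or more replicates reach it; inactive = mean below it, under half of replicates reach it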;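 note: signal also drops with host cell toxicity which is not excluded here; 0% = plate median of DMSO wells and 100% = zero luminescence signal; higher percent means less beta-gal luminescence so fewer parasites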
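Test system: β-gal T. cruzi (Tulahuen C4) inside NIH/3T3 cells / Quantity: 5,000 cells/well / Measured by: luminescence from GalScreen with 0.05% NP40, read after 60 min / Medium: DMEM plus 2% FBS / Measure: parasite load inhibition, % / Reagent: Tulahuen C4 trypomastigotes, 5000/well / Schedule: co-culture of at least 90 h after 3 h attachment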
NALP1 inh = NALP1 inflammasome inhibitors in reconstituted yeast, colorimetric, S. cerevisiae, triplicate retest | S. cerevisiae NALP1/ASC/caspase-1 growth, X-gal OD620, 72 h | inhibition, % at 10 µM | actives 0.61% (n = 280,000) | AID 2071, 2009; in the data active = inhibition mostly above about 24%, no sharp cut-off; inactive = mostly below about 32%
Calb FLC = C. albicans growth inhibition with fluconazole, primary screen, CaCi-2 strain, Alamar Blue fluorescence | AID 1979, 2009 | actives 0.57% (n = 300,000) | C. albicans CaCi-2 + fluconazole, 48 h | growth inhibition, % (concentration not given with the values);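 active = growth inhibition above about 58% in most replicates, limit read from the data, passing the limit was not always enough; inconclusive = exactly half the replicates above a set limit; inactive = most replicates below a set limit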;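 note: all wells also contain fluconazole at 8 µg/ml as a sub-toxic cotreatment; 0% = median of DMSO wells and 100% = median of geldanamycin control wells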
NALP3 yeast inh = NALP3 inflammasome inhibitors in reconstituted yeast, primary screen, luminescence, uHTS; inhibition, % at 10 µM; Yeast reconstituted NLRP3/ASC/caspase-1, beta-gal luminescence, 24 h; actives 0.39% (n = 330,000);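 active = inhibition of 50% or more; inactive = inhibition below 50%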;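 note: plate controls were induced DMSO wells for no effect and uninduced yeast grown without galactose for full effect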
Lmaj promast = Leishmania major promastigote growth inhibition, primary screen | Leishmania major promastigotes, resazurin fluorescence viability | inhibition, % at 10 µM | actives 9% (n = 200,000); in the data active = inhibition above about 50%;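 note: promastigotes grown with compound for 44 hours at 28 °C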
PolyA inh = polyadenylation inhibitors in yeast reporter cells, primary screen, luminescence, S. cerevisiae | S. cerevisiae SKY197-pL101 polyadenylation reporter, beta-gal luminescence; efflux-impaired pdr1/pdr3 knockout yeast; score 100 = 6 SD above DMSO | activity score, % at 12 µM | actives 0.02% (n = 300,000);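 active = lowest replicate activity score at least 50, where 100 means six control SD above control mean; inconclusive = lowest score under 50 but half or more replicates reach 50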;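 note: yeast exposed to compound for 9 h at 30 °C; higher score means more reporter readthrough which indicates perturbed polyadenylation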
Starred values were filed as active, the others as inactive; ? = inconclusive; nt = no result given. This excerpt belongs to a sample that is enriched for hits.

SMILES	T cruzi repl	NALP1 inh	Calb FLC	NALP3 yeast inh	Lmaj promast	PolyA inh
CCOc1ccc(CCNC(=O)c2ccc(Cl)c(S(=O)(=O)N3CCOCC3)c2)cc1OCC	23.6	nt	-3.7	11.2	nt	-18.4
CCC(=O)N1CCN(c2ccc(NC(=O)c3ccc([N+](=O)[O-])o3)cc2Cl)CC1	29.3	2.7	0.7	nt	100.5*	-6.1
CCC(C)(C)NC(=O)C(c1ccc(C)o1)N(Cc1ccc2c(c1)OCO2)C(=O)c1snc(C(N)=O)c1N (configuration not stated)	8.9	6.5	3.1	23.7	nt	-4.2
COc1ccc(C(=O)OCc2ccccc2F)cc1S(=O)(=O)N1CCCC1	nt	nt	nt	-2.3	nt	nt
CC(=O)c1ccc(OCC(O)CN2CCN(Cc3ccccc3)CC2)cc1 (configuration not stated)	19.0	40.8*	-5.5	8.5	93.7*	13.8
C[C@]12CCC(O)CC1=CCC1C2CC[C@]2(C)/C(=N\NC(N)=S)CCC12 (some centres not stated)	65.8*	10.9	-6.4	39.0	nt	8.1
O=C(c1ccc(F)cc1)C(CN1CCOCC1)c1ccccc1 (configuration not stated)	58.4*	1.3	2.9	41.6	100.6*	-106.7
Cc1c(C(=O)Nc2ccncc2)sc2nc(-c3ccccc3)cn12	16.7	nt	0.3	23.5	76.2*	17.7
COc1cc(C(=O)NC(CCSC)C(=O)OCC(=O)C(C)(C)C)cc(OC)c1OC (configuration not stated)	-14.3	-4.7	3.8	3.0	16.2	-5.4
CCOc1ccc(S(=O)(=O)Nc2nc3ccccc3nc2N2CCN(C)CC2)cc1	14.6	12.3	-3.1	21.7	100.3*	0.1
COc1cccc(C(=O)Nc2nc(SCc3ccc(Cl)cc3)n[nH]2)c1	-3.0	-3.9	5.4	11.8	nt	-9.3
COc1ccc(C(CC(=O)O)c2ccc3c(c2)OCO3)cc1 (configuration not stated)	-4.6	9.2	8.2	9.4	nt	-1.5
CCc1ccc(N/C(SCc2cccc(F)c2)=C(/C#N)C(=O)NCc2ccco2)cc1	57.1*	13.1	-23.0	-10.8	25.6	-3.2
CCN1CCN(CC(O)COC(c2ccccc2)c2ccccc2C)CC1 (configuration not stated)	11.3	28.6	-5.0	7.7	nt	-7.2
COc1ccc(Nc2ncnc3ccccc23)cc1	0.4	-2.6	-14.4	7.5	11.7	-10.4
CC(Oc1ccccc1F)C(=O)NNC(=O)c1cc2ccccc2o1 (configuration not stated)	-1.3	12.2	?	10.3	-7.4	1.5
O=C(/C=C/c1ccccc1)NC(NC(=S)Nc1cc(Cl)ccc1Cl)C(Cl)(Cl)Cl (configuration not stated)	75.1*	22.6	-7.5	9.6	99.3*	10.3
CCOc1ncccc1C(=O)Nc1cc2c(cc1Br)OCCO2	nt	nt	nt	17.6	nt	nt
O=C(C1CC(=O)N(C2CCCC2)C1)N1CCC(Cc2ccccc2)CC1 (configuration not stated)	-3.7	3.9	2.2	9.2	70.2*	-5.2
CCn1cc(CN2CCCC(C(=O)c3ccc(-c4ccccc4)c(F)c3)C2)cn1 (configuration not stated)	55.4*	nt	-2.2	17.4	nt	5.3
COC(=O)CSc1nc(N)c2c3c(sc2n1)C(c1ccccc1)SC(c1ccccc1)C3 (configuration not stated)	41.0	22.8	2.6	9.3	85.2*	-18.1
O=C1N=C(N2CCN(c3ccccc3)CC2)SC1Cc1ccccc1 (configuration not stated)	-0.2	40.3*	1.5	35.5	3.7	1.3
CC(OC(=O)c1oc2ccccc2c1COc1ccccc1)C(N)=O (configuration not stated)	-8.2	8.7	109.2*	10.9	10.8	2.0
O=C1NC2(CCC3(CC2)OCCO3)NN1c1ccc(Cl)cc1	22.8	3.6	105.6*	20.1	13.8	-56.7
Cc1cc(NC(=O)C23CC4CC(C2)CC(n2cnc([N+](=O)[O-])n2)(C4)C3)no1	54.6*	29.9	-4.8	17.3	50.7*	17.6
